Runt-CBFb FRET: Runt domain-CBFb interaction inhibition. Cerulean-Runt/Venus-CBFb FRET ratio 530/480, 1 h. actives 0.46% (n = 220,000). Q01196+Q13951. inhibition, % at 20 µM;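 active means inhibition over about 50% at 20 µM in the single-dose screen, limit read from the data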
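Buffer or medium: Tris pH 7.5 buffer with BSA. Assay system: Cerulean-labeled Runt domain protein. Amount: each fluorescent fusion protein 100 nM. Read-out basis: loss of energy transfer signal. Incubation: 1 h compound exposure, room temperature. Probe or stimulus: Venus-CBFb binding partner, 100 nM. Detection: FRET, excitation 422 nm, emission at 530 and 480 nm.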
Hck-Nef inh: human Hck-Nef kinase inhibition; P08631; Recombinant Hck-YEEI plus Nef, Z-Lyte FRET kinase assay; inhibition, % at 20 µM; actives 0.68% (n = 220,000); AID 463187;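 active means Hck-Nef kinase inhibition above about 50%, limit read from the data; inactive means inhibition below that limit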
Target sequence (P08631 whole entry, looked up): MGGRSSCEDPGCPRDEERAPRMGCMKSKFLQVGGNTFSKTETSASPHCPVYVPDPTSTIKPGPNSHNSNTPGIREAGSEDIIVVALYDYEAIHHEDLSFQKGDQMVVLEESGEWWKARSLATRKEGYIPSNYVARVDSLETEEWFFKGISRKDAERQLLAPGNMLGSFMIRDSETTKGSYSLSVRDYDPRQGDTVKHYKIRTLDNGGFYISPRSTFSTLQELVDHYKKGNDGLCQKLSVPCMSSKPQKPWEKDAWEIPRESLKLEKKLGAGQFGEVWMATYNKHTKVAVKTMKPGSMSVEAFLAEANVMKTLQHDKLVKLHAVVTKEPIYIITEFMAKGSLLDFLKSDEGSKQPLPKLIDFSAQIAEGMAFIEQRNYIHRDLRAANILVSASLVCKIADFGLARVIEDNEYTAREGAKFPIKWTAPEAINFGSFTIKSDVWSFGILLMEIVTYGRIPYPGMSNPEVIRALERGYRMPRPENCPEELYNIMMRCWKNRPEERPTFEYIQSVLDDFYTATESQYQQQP
Runt-SMMHC FRET: blocks binding of human RUNX1 Runt domain to CBFb-SMMHC | inhibition, % at 20 µM | Cerulean-Runt/Venus-CBFb-SMMHC FRET ratio 530/480, 1 h | Q01196+Q13951 | actives 0.74% (n = 220,000);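 active means mean inhibition across duplicate retests at 20 µM reaching about 50%, limit read from the data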;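 further: inhibitors lower the FRET ratio by blocking Runt binding to CBFb-SMMHC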
RanGTP-Imp inh: inhibitors of RanGTP-importin-beta interaction, primary screen, biochemical, FRET, CFP-Ran, YFP-importin-beta, homogeneous. cell-free CFP-Ran/YFP-importin-beta FRET ratio. inhibition, % (test concentration not listed). actives 1.1% (n = 300,000);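 active means more than half of the replicate wells show a fall in the fluorescence ratio signal beyond about 16%, limit read from the data, passing the limit was not always enough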
CaV13 ICDI inh: Primary screen for inhibitors of IQ motif and Ca2+-dependent inactivation inhibitor domain binding in CACNA1D, Förster resonance energy transfer in living cells, … | HEK cells, CFP/YFP FRET ICDI-IQ, plate reader, 10 min; percent FRET-ratio fall versus neutral wells | inhibition, % at 12.3 µM | actives 0.098% (n = 340,000);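 active means mean replicate inhibition of at least 30% and at least 1% of replicates passing that level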
Of the large screens only hits and unclear results are named; the others gave an inactive call; ! = not active in a repeat. A selection: hits, their analogues and other compounds. The true share with any hit is near 1.5%.

Cc1ccc2c(c1)N(C(=O)CCC(=O)NCCCN1CCOCC1)CC(C)O2 (stereo unspecified)	CaV13 ICDI inh 47 (no result: Runt-CBFb FRET, Hck-Nef inh, Runt-SMMHC FRET)
Cc1cc(C)nc(SCC(=O)c2ccc(F)cc2)n1	none (no result: Runt-CBFb FRET, Hck-Nef inh, Runt-SMMHC FRET)
CN(C)c1ccc(C2C3C(=O)NC(=O)C3ON2c2ccc(Cl)cc2)cc1 (stereo unspecified)	RanGTP-Imp inh 22
CCc1nc2c(OCc3ccccc3C)cccn2c1N(C)C(=O)C(C)C	none (no result: Runt-CBFb FRET, Hck-Nef inh, Runt-SMMHC FRET, RanGTP-Imp inh)
CCn1c(=N)c(C(N)=O)cc2c(=O)n3cccc(C)c3nc21	Hck-Nef inh active (no result: Runt-CBFb FRET, Runt-SMMHC FRET, RanGTP-Imp inh, CaV13 ICDI inh)
N#Cc1nc(COc2ccccc2Cl)oc1N1CCCCCC1	none (no result: Runt-CBFb FRET)
CCOc1ccc(OCCn2c(SCC(=O)O)nc3ccccc32)cc1	none (no result: Runt-CBFb FRET, Hck-Nef inh, Runt-SMMHC FRET)
Cc1c(C=O)c2ccccn2c1C(=O)c1cccs1	Runt-CBFb FRET 61, Runt-SMMHC FRET 87, CaV13 ICDI inh 32
CSc1nc(-c2ccccc2)nc(N2CCCC2)c1C(C)=O	none
COc1ccccc1CNc1nc(-c2cc(C)n(C)c2C)cs1	Hck-Nef inh 67 (no result: RanGTP-Imp inh, CaV13 ICDI inh)
COc1ccc(C(=O)N(Cc2ccccc2)c2cccc(C)c2)cc1S(=O)(=O)N1CCOCC1	none (no result: Runt-CBFb FRET, Hck-Nef inh, Runt-SMMHC FRET)
COc1ccc(C(=O)Nc2cc(Cl)cc(Cl)c2)c(OC)n1	none
Cc1c(OC(C)C(=O)NCc2cccnc2)ccc2c3c(c(=O)oc12)CCCC3 (stereo unspecified)	none (no result: Runt-CBFb FRET, Hck-Nef inh, Runt-SMMHC FRET)
CCCCn1c(=NC(=O)c2ccco2)c(C(=O)OCC)cc2c(=O)n3ccccc3nc21	none
c1ccn2cc(-c3ccc4c(c3)OCO4)cc2c1	Runt-CBFb FRET 59, Runt-SMMHC FRET 92
O=C(O)Cn1c(=O)n(Cc2ccccc2)c2ccccc21	none (no result: Runt-CBFb FRET, Hck-Nef inh, Runt-SMMHC FRET)
Cc1ccc2nc3c(cc(C(=O)NCCc4ccccc4)c(=N)n3CCN3CCOCC3)c(=O)n2c1	RanGTP-Imp inh 159 (no result: Runt-CBFb FRET, Hck-Nef inh, Runt-SMMHC FRET, CaV13 ICDI inh)
COc1cc(/C=C2/SC(=O)NC2=O)ccc1Oc1ccc([N+](=O)[O-])cc1[N+](=O)[O-]	Hck-Nef inh 52
CCCCOc1ccc(/C=N/NC(=O)c2nnn(-c3nonc3N)c2CN2CCCCCC2)cc1	RanGTP-Imp inh 28 (no result: Runt-CBFb FRET, Hck-Nef inh, Runt-SMMHC FRET)
O=C(O)c1ccccc1NS(=O)(=O)c1ccc2c(c1)OCCO2	none
CCc1cccc(OCCn2nc(C(=O)O)c3ccccc3c2=O)c1	none
CCc1ccc2nc3nc(C)cc(C)c3c(N)c2c1	RanGTP-Imp inh 149
CCn1c(C)cc2c(c1=O)C(c1ccccc1Br)C(C#N)=C(N)O2 (stereo unspecified)	RanGTP-Imp inh 48
Cc1nn(Cc2ccc([N+](=O)[O-])cc2)c(=O)n1-c1cccc(Cl)c1	RanGTP-Imp inh 20
CCOc1ccc2ccccc2c1C1NC(=O)N(C)C(C)=C1C(=O)OCCOC (stereo unspecified)	RanGTP-Imp inh 96 (no result: Runt-CBFb FRET, Hck-Nef inh, Runt-SMMHC FRET)
COC(=O)C1=CN(C(C)C)C=C(C(=O)OC)C1c1cc2c(cc1Br)OCO2	Runt-SMMHC FRET 118, RanGTP-Imp inh 30
Cc1ccc(S(=O)(=O)C(C#N)c2nc3ccccc3nc2N2CCN(C)CC2)cc1C (stereo unspecified)	RanGTP-Imp inh 94
COc1ccc(OC)c(C2C(C(=O)Nc3nc4ccccc4s3)=C(C)NC3=C2C(=O)CCC3)c1 (stereo unspecified)	Runt-SMMHC FRET 142
COc1ccc(/C(O)=C2/C(=O)C(=O)N(CCN3CCOCC3)C2c2ccccn2)cc1OC (stereo unspecified)	RanGTP-Imp inh 29.0 (no result: CaV13 ICDI inh)
COCCCNC(=O)/C(C#N)=C/c1c(N2CCN(c3ccc(OC)cc3)CC2)nc2c(C)cccn2c1=O	RanGTP-Imp inh inconclusive (no result: Runt-CBFb FRET, Hck-Nef inh, Runt-SMMHC FRET)
CCC(C)[C@H](NC(=O)NCC1CCCO1)C(=O)OC (stereo partly specified)	none
Cn1cccc1/C=C1\Cc2ccccc2C1=O	RanGTP-Imp inh 75
CC1CCN(C(=O)CN2C(=O)c3ccccc3S2(=O)=O)CC1	none
CS(=O)(=O)N1CCCCC1c1cc(C(=O)NCc2ccc(F)cc2)no1 (stereo unspecified)	none (no result: Runt-CBFb FRET, Hck-Nef inh, Runt-SMMHC FRET, RanGTP-Imp inh)
CCn1c(=NC(=O)CSC(C)=O)sc2cc(OC)ccc21	CaV13 ICDI inh 40 (no result: Runt-CBFb FRET)
CCn1c(C)nc2cc(C(=O)n3cc(C(=O)c4ccccc4O)cn3)ccc21	Hck-Nef inh 89 (no result: RanGTP-Imp inh, CaV13 ICDI inh)
Cc1ccc(/C=N/N2CCN(c3ccc(Cl)cc3)CC2)o1	none (no result: RanGTP-Imp inh)
CCc1cc(=O)oc2c(CN3CCN(C)CC3)c(O)ccc12	none (no result: Runt-CBFb FRET, Hck-Nef inh, Runt-SMMHC FRET)

Screening results as filed in PubChem.
